Measured values: ChEMBL document CHEMBL4699389, “Design and synthesis of a bivalent probe targeting the putative mu opioid receptor and chemokine receptor CXCR4 heterodimer” (RSC Med Chem, 2020)
The source made the active and inactive calls. No cut-off for these calls is given here.

Experiments:
Mu-type opioid receptor [1] = molecular target: T1, Mu-type opioid receptor (Mus musculus, UniProt P42866); test: Displacement of [3H]-NLX from mouse MOR expressed in CHO cells incubated for 1.5 hrs by radioligand binding assay; type: cell-based
[2] = molecular target: T2, C-X-C chemokine receptor type 4 (Homo sapiens, UniProt P61073); test: Binding affinity to CXCR4 (unknown origin) expressed in CHO cells incubated for 40 mins by immunofluorescence assay; type: cell-based
Summary of the method: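 Trypsinized CHO-CXCR4 cells (5×10⁵ per well) in FACS buffer (0.5% BSA, 0.05% azide in PBS). Incubated 40 min on ice with mouse anti-human CD184 (1:2000) plus graded compound concentrations, then with anti-mouse IgG-FITC (1:1000) for 30 min on ice. IC50 from at least three independent experiments.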

[3] = molecular target: Mu-type opioid receptor (Mus musculus) (UniProt P42866); test: Agonist activity at mouse MOR expressed in CHO cells assessed as increase in calcium influx incubated for 15 mins by Fluo-4AM dye based fluorescence assay; type: functional, cell-based
Summary of the method: (§1)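 Cells transiently transfected with Gqi5 (Lipofectamine 2000), plated at […] per well and grown to confluence. At 48 h post-transfection, loaded with fluo-4 AM plus probenecid in HBSS-HEPES-Ca-Mg buffer for 45 min. Ligands tested alone at 0.3 nM to 3 μM. Ca²⁺ followed as RFU for 90 s on FlexStation3. Triplicate doses, at least 4 repeats.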

[4] = molecular target: T2, C-X-C chemokine receptor type 4; test: Agonist activity at […] (unknown origin) expressed in HOS cells assessed as increase in calcium influx incubated for 15 mins by Fluo-4AM dye based fluorescence assay; type: functional, cell-based; summary of the method: as §1
Mu-type opioid receptor [5] = molecular target: T1, Mu-type opioid receptor; test: Antagonist activity at mouse MOR expressed in CHO cells assessed as decrease in DAMGO-induced calcium influx incubated for 15 mins followed by DAMGO stimulation and measured after 90 sec by Fluo-4AM dye based fluorescence assay; type: functional, cell-based
Summary of the method: (§2)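 Gqi5-transfected cells, 48 h post-transfection, loaded with fluo-4 AM/probenecid for 45 min. Pre-incubated 15 min with compound at varying concentrations, then agonist added: SDF-1 for CXCR4-HOS, DAMGO for MOR-CHO. RFU read for 90 s on FlexStation3. IC50 from peak values by non-linear regression. Triplicate doses, at least 4 repeats.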

[6] = molecular target: T2, C-X-C chemokine receptor type 4; test: Antagonist activity at CXCR4 (unknown origin) expressed in HOS cells assessed as decrease in SDF1-induced calcium influx incubated for 15 mins followed by SDF1 stimulation and measured after 90 sec by Fluo-4AM dye based fluorescence assay; type: functional, cell-based; summary of the method: as §2

T2 sequence (P61073 whole entry): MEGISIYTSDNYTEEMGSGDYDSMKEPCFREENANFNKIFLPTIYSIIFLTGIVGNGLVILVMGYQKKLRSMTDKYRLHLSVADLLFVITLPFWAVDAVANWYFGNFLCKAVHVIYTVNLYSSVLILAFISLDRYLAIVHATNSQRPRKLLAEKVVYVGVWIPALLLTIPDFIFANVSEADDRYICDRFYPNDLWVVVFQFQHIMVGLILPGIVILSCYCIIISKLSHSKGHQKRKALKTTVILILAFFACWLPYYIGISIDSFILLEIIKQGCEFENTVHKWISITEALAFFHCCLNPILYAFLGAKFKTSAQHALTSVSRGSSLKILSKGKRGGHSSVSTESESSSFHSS
T1 sequence (P42866 whole entry): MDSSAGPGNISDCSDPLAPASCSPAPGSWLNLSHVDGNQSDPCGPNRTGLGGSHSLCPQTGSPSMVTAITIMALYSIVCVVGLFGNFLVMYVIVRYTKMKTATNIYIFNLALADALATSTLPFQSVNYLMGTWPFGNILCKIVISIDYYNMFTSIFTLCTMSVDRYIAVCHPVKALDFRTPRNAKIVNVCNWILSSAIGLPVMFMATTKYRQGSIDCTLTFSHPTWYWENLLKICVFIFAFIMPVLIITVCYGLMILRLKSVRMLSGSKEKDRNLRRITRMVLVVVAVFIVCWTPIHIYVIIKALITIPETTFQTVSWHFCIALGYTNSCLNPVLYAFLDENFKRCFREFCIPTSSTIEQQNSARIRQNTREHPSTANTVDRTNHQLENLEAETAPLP
Sequence of Mu-type opioid receptor (Mus musculus) (P42866 whole entry): as above

CC1(C)CN2C(CS/C(=N\[C@H]3CC[C@H](CNC(=O)COCC(=O)NCCCCCCNC(=O)COCC(=O)N[C@@H]4CC[C@@]5(O)[C@H]6Cc7ccc(O)c8c7[C@@]5(CCN6CC5CC5)[C@H]4O8)CC3)NC3CCCCC3)=CSC2=N1
Ki (Mu-type opioid receptor [1]): 0.0254 µM | IC50 [2]: 17.2 µM | Activity [3]: inactive | Activity [4]: inactive | IC50 (Mu-type opioid receptor [5]): 0.0619 µM | IC50 [6]: 3.3 µM

CNC(=O)COCC(=O)NCCCCCCNC(=O)COCC(=O)N[C@@H]1CC[C@@]2(O)[C@H]3Cc4ccc(O)c5c4[C@@]2(CCN3CC2CC2)[C@H]1O5
Ki (Mu-type opioid receptor [1]): 0.002 µM | Activity [3]: inactive | Activity [4]: inactive | IC50 (Mu-type opioid receptor [5]): 0.133 µM

CNC(=O)COCC(=O)NCCCCCCNC(=O)COCC(=O)NC[C@H]1CC[C@H](/N=C(/NC2CCCCC2)SCC2=CSC3=NC(C)(C)CN23)CC1
IC50 [2]: 74 µM | Activity [4]: inactive | IC50 [6]: 78.3 µM
